Screening data from PubChem.
Env fusion inh = HIV envelope-mediated fusion inhibition | inhibition, % at 12.3 µM | 360,000 tested, 1.1% active | HeLa-JRFL Env/CEM21 cell fusion, luciferase;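 active = mean replicate inhibition score of at least 50 and every replicate individually at or above 50; inconclusive = only one of the two criteria met; inactive = mean below 50 and not all replicates reaching 50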;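 also: 0% = plate neutral controls and 100% = maraviroc near 300 nM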
FGF22 binding = shifts melting point of recombinant human FGF22 | 340,000 tested, 1.5% active | recombinant FGF22 thermal shift, SYPRO orange fluorescence; percent of sucrose octasulfate shift, DMSO zero | AID 651658 | activity (Tm shift, normalised), % at 9.99 µM;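 active = mean Tm shift, scaled 0 neutral to 100 positive control, at about 1.3% or above, every replicate too, limit read from the data; inconclusive = no clear call, values can overlap the other calls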
Target sequence (Q9HCT0 whole entry, looked up): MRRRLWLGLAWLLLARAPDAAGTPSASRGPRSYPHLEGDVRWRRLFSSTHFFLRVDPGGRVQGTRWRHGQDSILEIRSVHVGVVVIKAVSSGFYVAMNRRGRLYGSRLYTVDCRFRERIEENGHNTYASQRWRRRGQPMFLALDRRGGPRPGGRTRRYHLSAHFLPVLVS
FN deposit inh = fibronectin deposition inhibition; 350,000 tested, 0.086% active; AID 743247; AH1F fibroblasts, Alexa488-fibronectin deposition fluorescence, overnight; inhibition, % at 12.6 µM;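 active = mean inhibition across replicates of 30% or more, regardless of how many single replicates reach that level; inconclusive = mean under 30% yet at least half of replicates reach 30%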;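 also: positive control wells lacked labelled fibronectin entirely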
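Material – AH1F fibroblast monolayer, labelled fibronectin deposition · Reagent – labelled fibronectin 24 nM · Timing – 1 h adhesion, overnight exposure · Measured by – fluorescence at 485 nm excitation, 525 nm emission · Read-out – inhibition of fibronectin deposition signal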
PAX8 reporter = PAX8 transcriptional activity inhibition. AID 652154. RMG-I TPO-luciferase reporter, SteadyGlo, 24 h. 360,000 tested, 1.2% active. inhibition, % at 12.6 µM;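 active = mean replicate inhibition at least 60% with every replicate also reaching 60%; inconclusive = only one of the two criteria is met; inactive = mean below 60% and not all replicates reaching 60%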;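 also: luciferase light reporting Pax8 driven TPO promoter activity; plate controls were median of neutral control wells for no effect and mitoxantrone controls for full effect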
EWS-Fli inh = inhibitors of EWS/Fli oncoprotein transcriptional activity; 350,000 tested, 0.67% active; A673 NR0B1-luciferase reporter, viability-normalised; inhibition, % at 12.6 µM;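 active = mean inhibition of at least 50% after viability correction, with every replicate also passing that limit; inconclusive = mean reaches 50% but only one of two replicates passes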;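 also: firefly luciferase signal divided by Alamar Blue viability fluorescence both relative to DMSO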
PGC1a acetyl inh = PGC1a acetylation modulation, inhibitor mode | inhibition, % at 15.6 µM | 350,000 tested, 0.17% active | U2OS PGC1a acetylation, AlphaScreen anti-acetyl-lysine; with virally co-expressed GCN5 acetyltransferase;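 active = every replicate shows inhibition of at least 40%; inconclusive = mean inhibition at least 40% but some replicate below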;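 also: 0% = neutral control wells and 100% = positive control wells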
* hit, by the source's call; u = inconclusive; x = no result given; [ ] = remark or other dose. An excerpt weighted towards active compounds, which were near 3.1% of everything screened.

SMILES | Env fusion inh | FGF22 binding | FN deposit inh | PAX8 reporter | EWS-Fli inh | PGC1a acetyl inh
COc1ccc(S(=O)(=O)Nc2ccc3c(c2)C(=O)N([C@H](C)CO)C[C@@H](C)[C@H](CN(C)Cc2ccc(C(=O)O)cc2)OCCCC[C@@H](C)O3)cc1 | -27.6[16.7 µM] | x | x | -14.6 | -6.6 | -1.0
C[C@H](CO)N1C[C@H](C)[C@H](CN(C)C(=O)Nc2ccccc2)OCCCC[C@H](C)Oc2ccc(NC(=O)C3CCCCC3)cc2C1=O | 1.8[16.7 µM] | -0.1 | 1.1 | -8.6 | 1.2 | 2.9
CC1(Cc2cccc(F)c2)C(=O)Nc2ccc(OC(F)(F)F)cc21 (stereo unspecified) | 35.5 | -0.2 | -11.6 | 35.7 | 13.1 | x
Cc1ccc(SCC(=O)OCC(=O)N(CCC#N)c2ccccc2)cc1C | 4.9 | 0.1 | 4.4 | 2.9 | -1.3 | x
CCOC(=O)c1cccc(NC(=O)Nc2ccc(OCC)cc2)c1 | -24.4 | 43.2* | 1.0 | -54.5 | 84.0* | x
Cc1noc(C)c1NC(=O)N(C)C[C@@H]1OCCCC[C@H](C)Oc2ccc(NS(C)(=O)=O)cc2C(=O)N([C@@H](C)CO)C[C@@H]1C | -12.8[16.7 µM] | 0.0 | x | 3.3 | -0.3 | -0.4
CCOC(=O)c1[nH]c2c(c1C)C(=O)CC(c1ccco1)C2 (stereo unspecified) | -444.3 | 0.2 | 16.2 | 82.8* | 31.5 | 14.2
O=C(CCNC(=O)c1ccc([N+](=O)[O-])cc1)Nc1ccc(N2CCOCC2)cc1N1CCOCC1 | 21.7 | 43.1* | 3.2 | -5.1 | 0.4 | -3.4
Cc1ccc2c(c1)[C@H]1[C@H](CO2)[C@H](c2ccccc2)[C@]2(C)C(=O)Nc3ccc(F)cc3C(=O)N12 | 19.6 | 0.0 | 16.8 | 40.8 | 56.3* | -11.3
C[C@@H]1CN([C@H](C)CO)C(=O)Cc2cc(NC(=O)CCN3CCOCC3)ccc2O[C@H]1CN(C)S(=O)(=O)c1cccs1 | -23.0[16.7 µM] | 0.4 | x | -14.7 | -0.5 | -2.1
O=C(Nc1ccc2c(c1)OCO2)N[C@@H]1CC[C@H](CC(=O)N2CCN(c3ccccc3)CC2)O[C@H]1CO | 22.5[16.7 µM] | 0.1 | 0.4 | 9.1 | 2.3 | -7.2
CCC(Sc1nc(C)cc(C)n1)C(=O)Nc1cc(C)on1 (stereo unspecified) | 8.0 | 43.5* | 1.2 | 8.2 | -3.4 | 3.8
O=C(Nc1ccc(N2CCOCC2)cc1N1CCOCC1)c1ccc([N+](=O)[O-])cc1 | x | x | x | x | x | -13.2
CO[C@H]1CN(C)C(=O)c2cc(NC(=O)Nc3c(C)noc3C)ccc2OC[C@H](C)N(CC2CC2)C[C@@H]1C | x | 0.4 | -4.8 | -1.3 | -0.8 | 0.0
Cc1ccc(C(=O)Nc2ccc3c(c2)CCC3)cc1 | -87.5 | 0.0 | -4.8 | 9.9 | 58.9* | -2.1
CSc1ccccc1C(=O)C1CCCN(C(=O)c2cc(C(C)C)no2)C1 (stereo unspecified) | 8.2 | 0.2 | -33.1 | 25.3 | -13.1 | 10.7
NS(=O)(=O)c1ccc(CCN2C(=O)/C(=C\c3ccc(Cl)cc3)SC2=S)cc1 | 37.2 | x | 3.0 | 112.2* | x | x
CCC(=O)N1CCCCN2[C@H](CO)[C@H](c3ccc(-c4cccnc4)cc3)[C@@H]2C1 | x | 0.2 | x | -25.7 | -6.7 | -0.2
CCNC(=O)C[C@@H]1CC[C@@H]2[C@@H](COc3ccc(NC(=O)c4ccc(C(F)(F)F)cc4)cc3C(=O)N2C)O1 | 9.2[16.7 µM] | -0.1 | -4.3 | 1.9 | -4.8 | 13.3
O=C1CC(Sc2nnc(-c3ccccc3)o2)C(=O)N1c1ccccc1 (stereo unspecified) | -48.2 | x | 8.9 | 71.8* | x | -4.9
Cc1ccc(-n2ncc3c(=O)n(CC(=O)N4CCN(c5ccccc5)CC4)cnc32)cc1 | -5.2 | 0.6 | -3.8 | 4.9 | 0.2 | -9.7
Cc1ccc(S(=O)(=O)N(C)C[C@@H]2OCCCC[C@H](C)Oc3ccc(NS(=O)(=O)c4cccs4)cc3C(=O)N([C@@H](C)CO)C[C@H]2C)cc1 | -52.1[16.7 µM] | -0.3 | -3.0 | 15.6 | -2.7 | 5.8
NC(=S)NN=C1c2cc(OCCN3CCOCC3)ccc2-c2ccc(OCCN3CCOCC3)cc21 | 17.4 | -0.1 | 15.0 | 58.8 | 63.9* | x
COc1ccc(COc2cc(-c3cccc(OC)c3)nc3ccc(NC(=O)C(C)C)cc23)cc1 | 1.2 | 0.0 | 4.3 | -65.8 | 55.0* | x
O=C1/C(=C\c2ccc(Cl)c(Cl)c2)CN(C(=O)CCN2CCOCC2)C/C1=C/c1ccc(Cl)c(Cl)c1 | x | 0.1 | 3.6 | 89.2* | 55.7* | u
SMILES | Env fusion inh | FGF22 binding | FN deposit inh | PAX8 reporter | EWS-Fli inh | PGC1a acetyl inh
CCCNC(=O)[C@H]1[C@H](CO)[C@H]2Cn3c(ccc(-c4cncnc4)c3=O)[C@H]2N1C(=O)c1ccccc1F | x | x | x | x | -1.6 | x
Cc1cccc(NC(=O)COn2nnc3ccc(S(C)(=O)=O)cc32)c1 | -0.7 | 43.0* | -17.0 | 14.8 | 1.9 | -0.6
Cc1c(NC(=O)CN2CCC(C(N)=O)CC2)cccc1[N+](=O)[O-] | -15.7 | 43.0* | 3.6 | -1.9 | 2.0 | x
COc1ccc(C(C)=O)cc1CC1(C)C(=O)Nc2ccc(-c3ccccc3OC)cc21 (stereo unspecified) | 70.3* | -0.3 | -2.0 | -7.7 | -2.7 | x
Cc1ccc(S(=O)(=O)Nc2ccc3c(c2)CC(=O)N([C@@H](C)CO)C[C@H](C)[C@H](CN(C)S(=O)(=O)c2ccccc2)O3)cc1 | 67.3*[16.7 µM] | 0.1 | -6.9 | -4.8 | -1.0 | 1.3
O=C(NCc1ccco1)c1ccc(Br)c(S(=O)(=O)N2CCCCC2)c1 | x | x | x | x | x | -9.9
C[C@@H]1CCCCO[C@@H](CN(C)S(=O)(=O)c2ccc(Cl)cc2)[C@H](C)CN([C@H](C)CO)C(=O)c2cc(NC(=O)CCCN(C)C)ccc2O1 | 0.5[16.7 µM] | -0.1 | x | 10.7 | -8.8 | -1.1
COc1ccc(C(C)=O)cc1CC1(C)C(=O)Nc2ccc(OC(F)(F)F)cc21 (stereo unspecified) | 10.2 | -0.3 | 3.0 | x | -4.9 | -13.7
C[C@H]1CN([C@@H](C)CO)C(=O)c2cccc(NS(=O)(=O)c3cn(C)cn3)c2O[C@H]1CN(C)S(=O)(=O)c1ccccc1 | 2.2[16.7 µM] | -0.1 | x | -26.3 | -6.7 | -0.1
O=C(CCN1C(=O)/C(=C/c2ccccc2)SC1=S)NCCCN1CCOCC1 | -3.3 | 41.7 | -4.3 | -2.3 | -16.5 | 56.4*
O=C(CCCN1C(=O)/C(=C/c2ccccc2Cl)SC1=S)N1CCCC1 | 3.8 | -0.2 | 4.6 | -4.5 | 3.4 | -14.2
O=C(CSc1nnnn1C1CCCCC1)N1CCCC1 | x | 0.0 | x | x | -5.9 | 8.4
OC[C@H]1[C@@H](c2ccc(C#CC3(O)CCCC3)cc2)[C@@H]2CN(Cc3cccnc3)CCCCN12 | x | -0.1 | x | 0.4 | -6.6 | 5.8
O=S(=O)(c1ccc2c(c1)OCCO2)N1CCC(c2nc3ccc(Cl)cc3[nH]2)CC1 | 55.2* | x | -1.9 | x | x | 9.7
O=C(Nc1ccc(O)c2c(=O)cc(-c3ccccc3Cl)oc12)c1cccc(Cl)c1 | -15.0 | -0.3 | -8.4 | -10.7 | 3.3 | 2.2
Cn1c(=O)c(/C=C/c2ccccc2)nc2ccccc21 | -83.4 | x | x | -58.4 | -25.2 | x
O=C(CCNS(=O)(=O)c1ccccc1)N1CCCCCCC1 | 65.7* | -0.2 | 2.2 | -29.9 | -22.2 | x
Clc1nnc(NC2CCCCC2)c(Cl)c1Cl | -20.2 | 43.1* | 6.4 | 5.2 | 3.8 | x
C[C@@H]1CN([C@@H](C)CO)C(=O)c2cc(NS(=O)(=O)c3ccc(Cl)cc3)ccc2O[C@@H](C)CCCCO[C@H]1CN(C)Cc1ccc(C(F)(F)F)cc1 | 22.5[16.7 µM] | -0.4 | -3.6 | 102.4* | 20.7 | -5.2
COCCn1c(SC(C)C(=O)Nc2ncc(Cl)cc2Cl)nc2ccccc21 (stereo unspecified) | x | x | x | x | x | 43.6*
C[C@]12CCC3C(CC[C@H]4CC(O)CC[C@]34C)C1CC/C2=N/NC(=O)c1ccncc1 (stereo partly specified) | -4.1 | -0.2 | 3.1 | 0.0 | 52.6* | x
